Measurements as given in the M2OR odorant receptor database.

Experiments:
Settings in all cases: stereoisomer not certain
OR13G1 (Homo sapiens) = molecular target: T1, OR13G1 (Homo sapiens) (UniProt Q8NGZ3)
T1 sequence (whole entry): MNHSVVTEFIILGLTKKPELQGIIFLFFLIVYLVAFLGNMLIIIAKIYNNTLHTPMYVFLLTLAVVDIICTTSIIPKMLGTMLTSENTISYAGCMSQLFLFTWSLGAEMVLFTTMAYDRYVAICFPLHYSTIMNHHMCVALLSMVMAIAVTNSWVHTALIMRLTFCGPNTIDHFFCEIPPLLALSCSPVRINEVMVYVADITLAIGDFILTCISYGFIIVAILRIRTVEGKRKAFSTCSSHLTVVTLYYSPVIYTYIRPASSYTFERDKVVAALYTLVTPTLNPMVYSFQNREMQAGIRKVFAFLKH
Procedure, shortened: (§1)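 Each receptor–molecule pair is labelled responsive or non-responsive (inactive) according to whether the original authors judged the measured signal statistically different from baseline. The data were taken from the main text and supplementary material of published papers and checked for typos and inconsistencies. Assay methods differed by source, with transient luciferase assays in mammalian cell lines being common.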

OR13H1 (Homo sapiens) = molecular target: T2, OR13H1 (Homo sapiens) (UniProt Q8NG92)
T2 sequence (whole entry): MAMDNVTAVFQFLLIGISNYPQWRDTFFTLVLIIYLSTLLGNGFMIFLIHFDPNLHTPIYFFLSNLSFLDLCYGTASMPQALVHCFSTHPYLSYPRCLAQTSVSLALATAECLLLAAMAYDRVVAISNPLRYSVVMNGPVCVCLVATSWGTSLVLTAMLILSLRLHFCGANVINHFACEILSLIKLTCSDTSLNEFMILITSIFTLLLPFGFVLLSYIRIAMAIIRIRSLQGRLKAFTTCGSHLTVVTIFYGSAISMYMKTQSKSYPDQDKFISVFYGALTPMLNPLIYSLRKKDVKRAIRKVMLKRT
Procedure, shortened: as §1

OR13J1 (Homo sapiens) = molecular target: T3, OR13J1 (Homo sapiens) (UniProt Q8NGT2)
T3 sequence (whole entry): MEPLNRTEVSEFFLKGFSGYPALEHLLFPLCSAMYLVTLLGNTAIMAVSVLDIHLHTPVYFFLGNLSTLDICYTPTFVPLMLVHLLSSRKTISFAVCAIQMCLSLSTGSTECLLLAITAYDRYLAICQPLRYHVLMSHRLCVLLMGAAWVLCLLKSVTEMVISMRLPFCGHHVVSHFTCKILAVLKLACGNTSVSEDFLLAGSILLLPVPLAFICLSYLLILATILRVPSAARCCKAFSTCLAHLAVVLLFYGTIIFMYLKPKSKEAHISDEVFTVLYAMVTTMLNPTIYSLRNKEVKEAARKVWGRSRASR
Procedure, shortened: as §1

OR14A16 (Homo sapiens) = molecular target: T4, OR14A16 (Homo sapiens) (UniProt Q8NHC5)
T4 sequence (whole entry): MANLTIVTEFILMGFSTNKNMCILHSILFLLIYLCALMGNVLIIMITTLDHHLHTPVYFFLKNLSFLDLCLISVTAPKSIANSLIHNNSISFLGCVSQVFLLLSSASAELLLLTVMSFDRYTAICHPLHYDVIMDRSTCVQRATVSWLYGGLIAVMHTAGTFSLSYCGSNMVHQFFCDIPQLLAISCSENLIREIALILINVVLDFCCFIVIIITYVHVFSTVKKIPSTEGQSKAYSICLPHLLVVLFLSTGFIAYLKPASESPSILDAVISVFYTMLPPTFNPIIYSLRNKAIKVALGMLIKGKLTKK
Procedure, shortened: as §1

OR14A2 (Homo sapiens) = molecular target: T5, OR14A2 (Homo sapiens) (UniProt Q96R54)
T5 sequence (whole entry): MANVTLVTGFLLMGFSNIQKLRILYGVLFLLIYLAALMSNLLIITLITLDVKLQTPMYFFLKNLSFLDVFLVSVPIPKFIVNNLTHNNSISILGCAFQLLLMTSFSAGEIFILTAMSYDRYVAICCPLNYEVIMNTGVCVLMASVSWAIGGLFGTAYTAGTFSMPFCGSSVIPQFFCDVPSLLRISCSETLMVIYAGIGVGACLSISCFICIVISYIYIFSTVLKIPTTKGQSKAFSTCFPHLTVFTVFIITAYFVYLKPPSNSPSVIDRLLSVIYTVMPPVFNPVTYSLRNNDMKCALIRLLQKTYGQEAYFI
Procedure, shortened: as §1

OR14C36 (Homo sapiens) = molecular target: T6, OR14C36 (Homo sapiens) (UniProt Q8NHC7)
T6 sequence (whole entry): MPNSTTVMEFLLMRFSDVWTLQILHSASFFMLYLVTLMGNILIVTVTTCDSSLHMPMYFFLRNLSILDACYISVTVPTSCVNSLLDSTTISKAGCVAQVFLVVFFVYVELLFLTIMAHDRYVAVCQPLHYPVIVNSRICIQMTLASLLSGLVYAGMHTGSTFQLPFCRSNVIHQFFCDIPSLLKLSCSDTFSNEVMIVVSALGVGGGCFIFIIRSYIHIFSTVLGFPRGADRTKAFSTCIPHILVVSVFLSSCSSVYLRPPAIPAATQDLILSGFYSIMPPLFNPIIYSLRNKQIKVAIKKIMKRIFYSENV
Procedure, shortened: as §1

OR14I1 (Homo sapiens) = molecular target: T7, OR14I1 (Homo sapiens) (UniProt A6ND48)
T7 sequence (whole entry): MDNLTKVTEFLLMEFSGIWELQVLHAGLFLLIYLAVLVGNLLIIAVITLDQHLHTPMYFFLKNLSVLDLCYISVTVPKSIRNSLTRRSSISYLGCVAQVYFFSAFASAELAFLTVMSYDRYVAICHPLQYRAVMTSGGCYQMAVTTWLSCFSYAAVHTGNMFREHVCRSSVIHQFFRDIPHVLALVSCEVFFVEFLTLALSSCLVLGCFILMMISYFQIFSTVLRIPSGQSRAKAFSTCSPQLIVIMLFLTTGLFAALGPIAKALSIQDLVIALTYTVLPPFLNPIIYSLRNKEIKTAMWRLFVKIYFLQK
Procedure, shortened: as §1

OR14J1 (Homo sapiens) = molecular target: T8, OR14J1 (Homo sapiens) (UniProt Q9UGF5)
T8 sequence (whole entry): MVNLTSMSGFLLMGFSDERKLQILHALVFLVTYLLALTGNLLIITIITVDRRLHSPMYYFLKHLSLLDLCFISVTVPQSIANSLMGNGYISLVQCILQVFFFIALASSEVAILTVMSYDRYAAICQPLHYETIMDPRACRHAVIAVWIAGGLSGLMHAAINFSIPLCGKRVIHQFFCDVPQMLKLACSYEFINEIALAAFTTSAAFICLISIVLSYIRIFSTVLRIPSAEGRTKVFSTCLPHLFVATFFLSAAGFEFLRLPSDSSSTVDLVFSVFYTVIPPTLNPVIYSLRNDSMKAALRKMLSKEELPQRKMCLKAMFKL
Procedure, shortened: as §1

OR14K1 (Homo sapiens) = molecular target: T9, OR14K1 (Homo sapiens) (UniProt Q8NGZ2)
T9 sequence (whole entry): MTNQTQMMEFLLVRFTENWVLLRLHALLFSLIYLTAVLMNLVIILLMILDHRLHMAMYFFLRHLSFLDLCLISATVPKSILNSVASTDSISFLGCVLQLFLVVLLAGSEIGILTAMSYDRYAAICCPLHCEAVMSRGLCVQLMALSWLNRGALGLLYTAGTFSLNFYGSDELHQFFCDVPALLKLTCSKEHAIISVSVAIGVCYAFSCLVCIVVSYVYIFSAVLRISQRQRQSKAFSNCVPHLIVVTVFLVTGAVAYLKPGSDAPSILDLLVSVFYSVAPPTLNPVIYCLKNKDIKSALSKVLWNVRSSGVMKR
Procedure, shortened: as §1

OR1A1 (Homo sapiens) = molecular target: T10, OR1A1 (Homo sapiens) (UniProt Q9P1Q5)
T10 sequence (whole entry): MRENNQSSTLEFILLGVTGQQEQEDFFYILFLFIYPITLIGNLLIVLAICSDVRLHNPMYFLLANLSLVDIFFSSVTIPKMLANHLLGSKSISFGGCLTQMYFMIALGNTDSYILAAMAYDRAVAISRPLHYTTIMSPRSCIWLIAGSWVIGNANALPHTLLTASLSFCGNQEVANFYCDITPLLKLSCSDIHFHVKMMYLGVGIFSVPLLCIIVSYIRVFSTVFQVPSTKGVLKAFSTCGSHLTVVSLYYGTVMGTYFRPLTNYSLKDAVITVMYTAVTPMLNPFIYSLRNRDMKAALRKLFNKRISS
Procedure, shortened: as §1

Measured: odorant receptor agonist call

CC1CCCCCCCCCCCCC(=O)C1 (stereo not given)
active: OR1A1 (Homo sapiens)
inactive: all other assays above
